Laboratory results from ChEMBL document CHEMBL3102784, “Salicylanilide diethyl phosphates: synthesis, antimicrobial activity and cytotoxicity” (Bioorg Med Chem, 2014).
Converted amounts (≈) assume the structure as drawn. The source made the active and inactive calls. The rule behind the calls is not given here.

Legend:
[1] = system: Mycobacterium avium; assay: Antimycobacterial activity against isoniazid, rifampicin, ethambutol and ofloxacin-resistant Mycobacterium avium My 330/88 after 21 days; type: functional; conditions: My 330/88, 504 h
How it was run: (§1)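 Micromethod MIC in Šula's semisynthetic medium at 37 °C. Compounds added in DMSO at 1000 down to 0.032 µmol/L. Isoniazid standard in sterile water at 0.5–250 µmol/L. Inocula: H37Rv 10^3, M. avium 10^5, M. kansasii 10^4. Read at 14 and 21 d, plus 7 d for M. kansasii.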

[2] = system: Mycobacterium avium; assay: Antimycobacterial activity against isoniazid, rifampicin, ethambutol and ofloxacin-resistant Mycobacterium avium My 330/88 after 14 days; type: functional; conditions: My 330/88, 336 h; how it was run: as §1
[3] = system: Mycobacterium tuberculosis; assay: Antimycobacterial activity against Mycobacterium tuberculosis H37Rv My 331/88 after 21 days; type: functional; conditions: H37Rv My 331/88, 504 h; how it was run: as §1
[4] = system: Mycobacterium tuberculosis; assay: Antimycobacterial activity against Mycobacterium tuberculosis H37Rv My 331/88 after 14 days; type: functional; conditions: H37Rv My 331/88, 336 h; how it was run: as §1
[5] = system: Trichophyton mentagrophytes; assay: Antifungal activity against Trichophyton mentagrophytes 445 after 120 hrs by broth microdilution method; type: functional; conditions: Trichophyton mentagrophytes, 445, 120 h
How it was run: (§2)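 Filamentous dermatophyte tested by broth microdilution in RPMI 1640 with glutamine, fluconazole as reference. Value expressed as IC50 relative to growth control. Read at 72 and 120 h.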

[6] = system: Trichophyton mentagrophytes; assay: Antifungal activity against Trichophyton mentagrophytes 445 after 72 hrs by broth microdilution method; type: functional; conditions: Trichophyton mentagrophytes, 445, 72 h; how it was run: as §2
[7] = system: Lichtheimia corymbifera; assay: Antifungal activity against Absidia corymbifera 272 after 48 hrs by broth microdilution method; type: functional; conditions: Lichtheimia corymbifera, 272, 48 h
How it was run: (§3)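 Broth microdilution in RPMI 1640 with glutamine, fluconazole as reference. For yeasts, MIC is ≥80% growth reduction (IC80) versus control. For filamentous fungi, the value is expressed as IC50. Readings at 24 and 48 h.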

[8] = system: Lichtheimia corymbifera; assay: Antifungal activity against Absidia corymbifera 272 after 24 hrs by broth microdilution method; type: functional; conditions: Lichtheimia corymbifera, 272, 24 h; how it was run: as §3
[9] = system: Aspergillus fumigatus; assay: Antifungal activity against Aspergillus fumigatus 231 after 48 hrs by broth microdilution method; type: functional; conditions: Aspergillus fumigatus, 231, 48 h; how it was run: as §3
[10] = system: Aspergillus fumigatus; assay: Antifungal activity against Aspergillus fumigatus 231 after 24 hrs by broth microdilution method; type: functional; conditions: Aspergillus fumigatus, 231, 24 h; how it was run: as §3
[11] = system: Trichosporon asahii; assay: Antifungal activity against Trichosporon asahii 1188 after 48 hrs by broth microdilution method; type: functional; conditions: Trichosporon asahii, 1188, 48 h; how it was run: as §3
[12] = system: Trichosporon asahii; assay: Antifungal activity against Trichosporon asahii 1188 after 24 hrs by broth microdilution method; type: functional; conditions: Trichosporon asahii, 1188, 24 h; how it was run: as §3
[13] = system: Pichia kudriavzevii; assay: Antifungal activity against Candida krusei E28 after 48 hrs by broth microdilution method; type: functional; conditions: E28, 48 h; how it was run: as §3
[14] = system: Pichia kudriavzevii; assay: Antifungal activity against Candida krusei E28 after 24 hrs by broth microdilution method; type: functional; conditions: E28, 24 h; how it was run: as §3
[15] = system: Candida albicans; assay: Antifungal activity against Candida albicans ATCC 44859 after 48 hrs by broth microdilution method; type: functional; conditions: ATCC 44859, 48 h; how it was run: as §3
[16] = system: Candida albicans; assay: Antifungal activity against Candida albicans ATCC 44859 after 24 hrs by broth microdilution method; type: functional; conditions: ATCC 44859, 24 h; how it was run: as §3
[17] = system: Nakaseomyces glabratus; assay: Antifungal activity against Candida glabrata 20/I at 500 micromol/L after 24 to 48 hrs by broth microdilution method; type: functional, organism-based; how it was run: as §3
[18] = system: Candida tropicalis; assay: Antifungal activity against Candida tropicalis 156 at 500 micromol/L after 24 to 48 hrs by broth microdilution method; type: functional, organism-based; how it was run: as §3
[19] = system: Pseudomonas aeruginosa; assay: Antibacterial activity against Pseudomonas aeruginosa CCM 1961 at 500 micromol/L after 24 to 48 hrs by broth microdilution method; type: functional, organism-based
How it was run: (§4)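 Broth microdilution in Mueller–Hinton broth, compounds dissolved in DMSO, tested over a dilution series from 500 downward. MIC taken as ≥95% growth reduction (IC95) versus drug-free control. Benzylpenicillin comparator. Readings at 24 and 48 h.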

[20] = system: Klebsiella pneumoniae; assay: Antibacterial activity against ESBL-positive Klebsiella pneumoniae J 14368/08 at 500 micromol/L after 24 to 48 hrs by broth microdilution method; type: functional, organism-based; how it was run: as §4
[21] = system: Klebsiella pneumoniae; assay: Antibacterial activity against Klebsiella pneumoniae D 11750/08 at 500 micromol/L after 24 to 48 hrs by broth microdilution method; type: functional, organism-based; how it was run: as §4
[22] = system: Escherichia coli; assay: Antibacterial activity against Escherichia coli CCM 4517 at 500 micromol/L after 24 to 48 hrs by broth microdilution method; type: functional, organism-based; how it was run: as §4
[23] = system: Enterococcus sp.; assay: Antibacterial activity against Enterococcus sp. J 14365/08 at 500 micromol/L after 24 to 48 hrs by broth microdilution method; type: functional, organism-based; how it was run: as §4
[24] = system: Staphylococcus epidermidis; assay: Antibacterial activity against Staphylococcus epidermidis H 6966/08 after 48 hrs by broth microdilution method; type: functional; conditions: H 6966/08, 48 h; how it was run: as §4
[25] = system: Staphylococcus epidermidis; assay: Antibacterial activity against Staphylococcus epidermidis H 6966/08 after 24 hrs by broth microdilution method; type: functional; conditions: H 6966/08, 24 h; how it was run: as §4
[26] = system: Staphylococcus aureus; assay: Antibacterial activity against methicillin-resistant Staphylococcus aureus H 5996/08 after 48 hrs by broth microdilution method; type: functional; conditions: H 5996/08, 48 h; how it was run: as §4
[27] = system: Staphylococcus aureus; assay: Antibacterial activity against methicillin-resistant Staphylococcus aureus H 5996/08 after 24 hrs by broth microdilution method; type: functional; conditions: H 5996/08, 24 h; how it was run: as §4
[28] = system: Staphylococcus aureus; assay: Antibacterial activity against Staphylococcus aureus CCM 4516/08 after 48 hrs by broth microdilution method; type: functional; conditions: CCM 4516/08, 48 h; how it was run: as §4
[29] = system: Staphylococcus aureus; assay: Antibacterial activity against Staphylococcus aureus CCM 4516/08 after 24 hrs by broth microdilution method; type: functional; conditions: CCM 4516/08, 24 h; how it was run: as §4
[30] = system: Mycobacterium kansasii; assay: Antimycobacterial activity against Mycobacterium kansasii 6509/96 after 21 days; type: functional; conditions: 6509/96, 504 h; how it was run: as §1
[31] = system: Mycobacterium kansasii; assay: Antimycobacterial activity against Mycobacterium kansasii 6509/96 after 14 days; type: functional; conditions: 6509/96, 336 h; how it was run: as §1
[32] = system: Mycobacterium kansasii; assay: Antimycobacterial activity against Mycobacterium kansasii 6509/96 after 7 days; type: functional; conditions: 6509/96, 168 h; how it was run: as §1
[33] = system: Mycobacterium kansasii; assay: Antimycobacterial activity against Mycobacterium kansasii My 235/80 after 21 days; type: functional; conditions: My 235/80, 504 h; how it was run: as §1
[34] = system: Mycobacterium kansasii; assay: Antimycobacterial activity against Mycobacterium kansasii My 235/80 after 14 days; type: functional; conditions: My 235/80, 336 h; how it was run: as §1
[35] = system: HepG2; assay: Cytotoxicity against human HepG2 cells after 24 hrs by CellTiter assay; type: cell-based; conditions: HepG2, 24 h
How it was run: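 HepG2 cells (passage 27–33) in MEM with 10% FBS, L-glutamine and NEAA, seeded at 1×10^4 per well. Treated next day with compounds at 0.1–100 µM (or 0.1–25 µmol/L), triplicates, <1% DMSO, for 24 h at 37 °C, 5% CO2. MTS reagent added for 2 h, absorbance read at 490 nm. IC50 taken against untreated (100%) and 10% DMSO (0%) controls.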

[36] = system: Mycobacterium kansasii; assay: Antimycobacterial activity against Mycobacterium kansasii My 235/80 after 7 days; type: functional; conditions: My 235/80, 168 h; how it was run: as §1

Structure (SMILES) | MIC [1] | MIC [2] | MIC [3] | MIC [4] | MIC50 [5] | MIC50 [6] | MIC50 [7] | MIC50 [8] | MIC50 [9] | MIC50 [10] | MIC80 [11] | MIC80 [12] | MIC80 [13] | MIC80 [14] | MIC80 [15] | MIC80 [16] | Activity [17] | Activity [18] | Activity [19] | Activity [20] | also measured
CCOP(=O)(OCC)Oc1ccc(Br)cc1C(=O)Nc1ccc(Br)cc1 | 8 µM (≈ 4.06 µg/mL) | 8 µM (≈ 4.06 µg/mL) | 2 µM (≈ 1.01 µg/mL) | 2 µM (≈ 1.01 µg/mL) | 3.9 µM (≈ 1.98 µg/mL) | 3.9 µM (≈ 1.98 µg/mL) | 125 µM (≈ 63.4 µg/mL) | 125 µM (≈ 63.4 µg/mL) | 500 µM (≈ 254 µg/mL) | 500 µM (≈ 254 µg/mL) | 62.5 µM (≈ 31.7 µg/mL) | 62.5 µM (≈ 31.7 µg/mL) | 125 µM (≈ 63.4 µg/mL) | 125 µM (≈ 63.4 µg/mL) | > 500 µM | > 500 µM | inactive | inactive | inactive | inactive | Activity [21]: inactive; Activity [22]: inactive; Activity [23]: inactive; MIC95 [24]: 1.95 µM (≈ 0.989 µg/mL); MIC95 [25]: 1.95 µM (≈ 0.989 µg/mL); MIC95 [26]: 3.9 µM (≈ 1.98 µg/mL); MIC95 [27]: 3.9 µM (≈ 1.98 µg/mL); MIC95 [28]: 7.81 µM (≈ 3.96 µg/mL); MIC95 [29]: 7.81 µM (≈ 3.96 µg/mL); MIC [30]: 4 µM (≈ 2.03 µg/mL); MIC [31]: 4 µM (≈ 2.03 µg/mL); MIC [32]: 4 µM (≈ 2.03 µg/mL); MIC [33]: 4 µM (≈ 2.03 µg/mL); MIC [34]: 4 µM (≈ 2.03 µg/mL); IC50 [35]: 5.6 µM; MIC [36]: 2 µM (≈ 1.01 µg/mL)
CCOP(=O)(OCC)Oc1cc(Cl)ccc1C(=O)Nc1cccc(Cl)c1 | 16 µM (≈ 6.69 µg/mL) | 16 µM (≈ 6.69 µg/mL) | 8 µM (≈ 3.35 µg/mL) | 4 µM (≈ 1.67 µg/mL) | > 500 µM | > 500 µM | > 500 µM | > 500 µM | > 500 µM | > 500 µM | > 500 µM | > 500 µM | > 500 µM | > 500 µM | > 500 µM | > 500 µM | inactive | inactive | inactive | inactive | Activity [21]: inactive; Activity [22]: inactive; Activity [23]: inactive; MIC95 [24]: 500 µM (≈ 209 µg/mL); MIC95 [25]: 250 µM (≈ 105 µg/mL); MIC95 [26]: 500 µM (≈ 209 µg/mL); MIC95 [27]: 500 µM (≈ 209 µg/mL); MIC95 [28]: 500 µM (≈ 209 µg/mL); MIC95 [29]: 500 µM (≈ 209 µg/mL); MIC [30]: 8 µM (≈ 3.35 µg/mL); MIC [31]: 8 µM (≈ 3.35 µg/mL); MIC [32]: 8 µM (≈ 3.35 µg/mL); MIC [33]: 8 µM (≈ 3.35 µg/mL); MIC [34]: 8 µM (≈ 3.35 µg/mL); IC50 [35]: 9.57 µM; MIC [36]: 4 µM (≈ 1.67 µg/mL)
